Results as given in ChEMBL document CHEMBL3124806, “Imidazopyridine-fused [1,3]-diazepinones: synthesis and antiproliferative activity” (Eur J Med Chem, 2014).

Legend:
Type in all cases: functional
MDA-MB-231 = test: Cytotoxicity against human MDA-MB-231 cells assessed as cell growth at 10 uM after 48 hrs by SRB assay relative to untreated control; conditions: MDA-MB-231, 48 h, read-out: Activity
In short: (§1)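 NCI-60 one-dose screen: each agent added at 10 µM, cultures incubated 48 h. Endpoint by sulforhodamine B protein-binding dye read spectrophotometrically; growth expressed as percent of untreated control cells.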

DU-145 = test: Cytotoxicity against human DU145 cells assessed as cell growth at 10 uM after 48 hrs by SRB assay relative to untreated control; conditions: DU-145, 48 h, read-out: Activity
In short: (§2)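 NCI-60 panel screen at a single concentration of 10 μM with 48 h incubation. Cell density measured by sulforhodamine B protein-binding dye and read spectrophotometrically. Growth expressed as percent of untreated control cells.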

PC-3 = test: Cytotoxicity against human PC3 cells assessed as cell growth at 10 uM after 48 hrs by SRB assay relative to untreated control; conditions: PC-3, 48 h, read-out: Activity; in short: as §1
[1] = Cytotoxicity against human UO31 cells assessed as cell growth at 10 uM after 48 hrs by SRB assay relative to untreated control; conditions: UO-31, 48 h, read-out: Activity
In short: (§3)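 NCI-60 single-dose screen. Compounds were added to the cultures at 10 μM and incubated for 48 h. The end point was sulforhodamine B protein staining read spectrophotometrically. Growth is reported as percent of untreated control cells.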

TK-10 = test: Cytotoxicity against human TK10 cells assessed as cell growth at 10 uM after 48 hrs by SRB assay relative to untreated control; conditions: TK-10, 48 h, read-out: Activity; in short: as §3
RXF 393 = test: Cytotoxicity against human RXF393 cells assessed as cell growth at 10 uM after 48 hrs by SRB assay relative to untreated control; conditions: RXF 393, 48 h, read-out: Activity; in short: as §1
CAKI-1 = test: Cytotoxicity against human Caki1 cells assessed as cell growth at 10 uM after 48 hrs by SRB assay relative to untreated control; conditions: CAKI-1, 48 h, read-out: Activity; in short: as §2
A498 = test: Cytotoxicity against human A498 cells assessed as cell growth at 10 uM after 48 hrs by SRB assay relative to untreated control; conditions: A498, 48 h, read-out: Activity; in short: as §2
OVCAR-8 = test: Cytotoxicity against human OVCAR8 cells assessed as cell growth at 10 uM after 48 hrs by SRB assay relative to untreated control; conditions: OVCAR-8, 48 h, read-out: Activity; in short: as §1
[2] = Cytotoxicity against human OVCAR4 cells assessed as cell growth at 10 uM after 48 hrs by SRB assay relative to untreated control; conditions: OVCAR-4, 48 h, read-out: Activity; in short: as §1
OVCAR-3 = test: Cytotoxicity against human OVCAR3 cells assessed as cell growth at 10 uM after 48 hrs by SRB assay relative to untreated control; conditions: OVCAR-3, 48 h, read-out: Activity; in short: as §1
IGROV-1 = test: Cytotoxicity against human IGROV1 cells assessed as cell growth at 10 uM after 48 hrs by SRB assay relative to untreated control; conditions: IGROV-1, 48 h, read-out: Activity; in short: as §2
[3] = Cytotoxicity against human UACC257 cells assessed as cell growth at 10 uM after 48 hrs by SRB assay relative to untreated control; conditions: UACC-257, 48 h, read-out: Activity; in short: as §3
SK-MEL-28 = test: Cytotoxicity against human SK-MEL-28 cells assessed as cell growth at 10 uM after 48 hrs by SRB assay relative to untreated control; conditions: SK-MEL-28, 48 h, read-out: Activity; in short: as §3
MDA-MB-435 = test: Cytotoxicity against human MDA-MB-435 cells assessed as cell growth at 10 uM after 48 hrs by SRB assay relative to untreated control; conditions: MDA-MB-435, 48 h, read-out: Activity; in short: as §1
LOX IMVI = test: Cytotoxicity against human LOXIMVI cells assessed as cell growth at 10 uM after 48 hrs by SRB assay relative to untreated control; conditions: read-out: Activity; in short: as §2
SNB-75 = test: Cytotoxicity against human SNB75 cells assessed as cell growth at 10 uM after 48 hrs by SRB assay relative to untreated control; conditions: SNB-75, 48 h, read-out: Activity; in short: as §3
SF-295 = test: Cytotoxicity against human SF295 cells assessed as cell growth at 10 uM after 48 hrs by SRB assay relative to untreated control; conditions: SF-295, 48 h, read-out: Activity; in short: as §1
SF-268 = test: Cytotoxicity against human SF268 cells assessed as cell growth at 10 uM after 48 hrs by SRB assay relative to untreated control; conditions: SF-268, 48 h, read-out: Activity; in short: as §1
SW-620 = test: Cytotoxicity against human SW620 cells assessed as cell growth at 10 uM after 48 hrs by SRB assay relative to untreated control; conditions: SW-620, 48 h, read-out: Activity; in short: as §3
KM12 = test: Cytotoxicity against human KM12 cells assessed as cell growth at 10 uM after 48 hrs by SRB assay relative to untreated control; conditions: KM12, 48 h, read-out: Activity; in short: as §2
HCT-116 = test: Cytotoxicity against human HCT116 cells assessed as cell growth at 10 uM after 48 hrs by SRB assay relative to untreated control; conditions: HCT-116, 48 h, read-out: Activity; in short: as §2
HCC 2998 = test: Cytotoxicity against human HCC2998 cells assessed as cell growth at 10 uM after 48 hrs by SRB assay relative to untreated control; conditions: HCC 2998, 48 h, read-out: Activity; in short: as §2
COLO 205 = test: Cytotoxicity against human COLO205 cells assessed as cell growth at 10 uM after 48 hrs by SRB assay relative to untreated control; conditions: COLO 205, 48 h, read-out: Activity; in short: as §2
NCI-H460 = test: Cytotoxicity against human NCI-H460 cells assessed as cell growth at 10 uM after 48 hrs by SRB assay relative to untreated control; conditions: NCI-H460, 48 h, read-out: Activity; in short: as §1
NCI-H226 = test: Cytotoxicity against human NCI-H226 cells assessed as cell growth at 10 uM after 48 hrs by SRB assay relative to untreated control; conditions: NCI-H226, 48 h, read-out: Activity; in short: as §1
HOP-92 = test: Cytotoxicity against human HOP92 cells assessed as cell growth at 10 uM after 48 hrs by SRB assay relative to untreated control; conditions: HOP-92, 48 h, read-out: Activity; in short: as §2
HOP-62 = test: Cytotoxicity against human HOP62 cells assessed as cell growth at 10 uM after 48 hrs by SRB assay relative to untreated control; conditions: HOP-62, 48 h, read-out: Activity; in short: as §2
SR = test: Cytotoxicity against human SR cells assessed as cell growth at 10 uM after 48 hrs by SRB assay relative to untreated control; conditions: read-out: Activity; in short: as §3
RPMI-8226 = test: Cytotoxicity against human RPMI8226 cells assessed as cell growth at 10 uM after 48 hrs by SRB assay relative to untreated control; conditions: RPMI-8226, 48 h, read-out: Activity; in short: as §1
K562 = test: Cytotoxicity against human K562 cells assessed as cell growth at 10 uM after 48 hrs by SRB assay relative to untreated control; conditions: K562, 48 h, read-out: Activity; in short: as §2

| Structure (SMILES) | growth at 10 µM (MDA-MB-231) [%] | growth at 10 µM (DU-145) [%] | growth at 10 µM [1] [%] | growth at 10 µM (TK-10) [%] | growth at 10 µM (RXF 393) [%] | growth at 10 µM (CAKI-1) [%] | growth at 10 µM (A498) [%] | growth at 10 µM [2] [%] | growth at 10 µM (OVCAR-3) [%] | growth at 10 µM (IGROV-1) [%] | growth at 10 µM [3] [%] | growth at 10 µM (SK-MEL-28) [%] | growth at 10 µM (MDA-MB-435) [%] | growth at 10 µM (LOX IMVI) [%] | growth at 10 µM (SNB-75) [%] | growth at 10 µM (SF-295) [%] | growth at 10 µM (SF-268) [%] | growth at 10 µM (SW-620) [%] | growth at 10 µM (KM12) [%] | growth at 10 µM (HCT-116) [%] | further results |
| --- | --- | --- | --- | --- | --- | --- | --- | --- | --- | --- | --- | --- | --- | --- | --- | --- | --- | --- | --- | --- | --- |
| COc1ccc(C2=Nc3nc4ccccn4c3C(=O)[C@H](Cc3ccccc3)N2)cc1 | 121 | 111 | 83.5 | 133 | 107 | 87.7 | 112 | 112 | 110 | 107 | 92.3 | 98.1 | 51.4 | 95.2 | 77.5 | 92.5 | 105 | 100 | 99.9 | 88 | growth at 10 µM (PC-3): 91.8%; growth at 10 µM (OVCAR-8): 91.4%; growth at 10 µM (HCC 2998): 96.4%; growth at 10 µM (COLO 205): 127%; growth at 10 µM (NCI-H460): 104%; growth at 10 µM (NCI-H226): 98.6%; growth at 10 µM (HOP-92): 95.6%; growth at 10 µM (HOP-62): 88.2%; growth at 10 µM (SR): 105%; growth at 10 µM (RPMI-8226): 98.1%; growth at 10 µM (K562): 86% |
| C[C@@H]1NC(c2ccc(N(C)C)cc2)=Nc2nc3ccccn3c2C1=O | 78.9 | 109 | 53.7 | 86 | 111 | 89.7 | 88.8 | 91.8 | 101 | 84.8 | 97.6 | 113 | 94.5 | 87 | 70 | 92.1 | 103 | 85.3 | 96.3 | 101 | growth at 10 µM (OVCAR-8): 88.2%; growth at 10 µM (HCC 2998): 103%; growth at 10 µM (COLO 205): 94.2%; growth at 10 µM (NCI-H460): 91.9%; growth at 10 µM (NCI-H226): 77.5%; growth at 10 µM (HOP-92): 33%; growth at 10 µM (HOP-62): 74.2%; growth at 10 µM (SR): 86.6%; growth at 10 µM (RPMI-8226): 84.9%; growth at 10 µM (K562): 82.2% |
| C[C@@H]1NC(c2ccccc2)=Nc2nc3ccccn3c2C1=O | 89.8 | 116 | 82.5 | 135 | 104 | 81.8 | 84.6 | 103 | 103 | 88.2 | 121 | 113 | 91.6 | 84.2 | 82.8 | 89 | 103 | 93.5 | 98.9 | 98.4 | growth at 10 µM (PC-3): 82.5%; growth at 10 µM (HCC 2998): 90.9%; growth at 10 µM (COLO 205): 109%; growth at 10 µM (NCI-H460): 104%; growth at 10 µM (NCI-H226): 88%; growth at 10 µM (HOP-92): 75.5%; growth at 10 µM (HOP-62): 102%; growth at 10 µM (SR): 106%; growth at 10 µM (RPMI-8226): 85.7%; growth at 10 µM (K562): 108% |
| O=C1c2c(nc3ccccn23)NC(=O)N2CCC[C@@H]12 | 118 | 100 | 95.1 | 99.6 | 104 | 97.9 | 88.5 | 104 | 108 | 109 | 91 | 106 | 94.9 | 92.8 | 96.5 | 100 | 100 | 106 | 105 | 89 | growth at 10 µM (PC-3): 93.8%; growth at 10 µM (OVCAR-8): 94.2%; growth at 10 µM (HCC 2998): 105%; growth at 10 µM (COLO 205): 123%; growth at 10 µM (NCI-H460): 105%; growth at 10 µM (NCI-H226): 100%; growth at 10 µM (HOP-92): 86.2%; growth at 10 µM (HOP-62): 97.1%; growth at 10 µM (SR): 126%; growth at 10 µM (RPMI-8226): 103% |
